Laboratory results: EPA's CvTdb concentration-time database

Assays:
Rat [1] = assay: concentration in plasma after dosing; conditions: dosed: Isoeugenol, 70 mg/kg, oral, Male, F344/N
Rat [2] = assay: concentration in plasma after dosing; conditions: dosed: Isoeugenol, 17 mg/kg, oral, Female, F344/N
Rat [3] = assay: concentration in plasma after dosing; conditions: dosed: Isoeugenol, 17 mg/kg, oral, Male, F344/N
Rat [4] = assay: concentration in plasma after dosing; conditions: dosed: Isoeugenol, 70 mg/kg, oral, Male, F344/N; remark: listed apart in the source
Rat [5] = assay: concentration in plasma after dosing; conditions: dosed: Isoeugenol, 17 mg/kg, oral, Male, F344/N; remark: listed apart in the source
Rat [6] = assay: concentration in plasma after dosing; conditions: 20 min; dosed: Isoeugenol; 17 mg/kg; oral; Male; F344/N
Rat [7] = assay: concentration in plasma after dosing; conditions: dosed: Isoeugenol, 70 mg/kg, oral, Male, F344/N; remark: listed apart in the source
Rat [8] = assay: concentration in plasma after dosing; conditions: 5 min; dosed: Isoeugenol; 17 mg/kg; oral; Male; F344/N
Rat [9] = assay: concentration in plasma after dosing; conditions: 2 h; dosed: Tetralin; 20 mg/kg; iv; Female; Harlan Sprague Dawley
Rat [10] = assay: concentration in plasma after dosing; conditions: dosed: Tetralin, 2 mg/kg, iv, Male, F344
Rat [11] = assay: concentration in plasma after dosing; conditions: dosed: Tetralin, 2 mg/kg, iv, Male, F344; remark: listed apart in the source
Rat [12] = assay: concentration in plasma after dosing; conditions: dosed: Tetralin, 20 mg/kg, iv, Female, Harlan Sprague Dawley
Rat [13] = assay: concentration in plasma after dosing; conditions: dosed: Tetralin, 20 mg/kg, iv, Female, Harlan Sprague Dawley; remark: listed apart in the source
Rat [14] = assay: concentration in plasma after dosing; conditions: dosed: Tetralin, 20 mg/kg, iv, Female, Harlan Sprague Dawley; remark: listed apart in the source
Rat [15] = assay: concentration in plasma after dosing; conditions: 2 h; dosed: Tetralin; 20 mg/kg; iv; Female; Harlan Sprague Dawley; remark: listed apart in the source
Rat [16] = assay: concentration in plasma after dosing; conditions: dosed: Tetralin, 2 mg/kg, iv, Male, Harlan Sprague Dawley
Rat [17] = assay: concentration in plasma after dosing; conditions: dosed: Tetralin, 2 mg/kg, iv, Male, F344; remark: listed apart in the source
Rat [18] = assay: concentration in plasma after dosing; conditions: dosed: Tetralin, 2 mg/kg, iv, Male, Harlan Sprague Dawley; remark: listed apart in the source
Rat [19] = assay: concentration in plasma after dosing; conditions: dosed: Tetralin, 2 mg/kg, iv, Male, Harlan Sprague Dawley; remark: listed apart in the source
Rat [20] = assay: concentration in plasma after dosing; conditions: dosed: Tetralin, 2 mg/kg, iv, Male, F344; remark: listed apart in the source
human = assay: concentration in blood after dosing; conditions: dosed: styrene, 80 ppm, inhalation, duration: 6 hr
Procedure, shortened: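 Sampling and analytical methods are those of each source and frequently went unreported. The concentration-versus-time and amount-versus-time points were compiled from published in vivo toxicokinetic studies and two structured collections. Most were digitised from plot screenshots with WebPlotDigitizer, with others copied from tables, in the reported units.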

rat [21] = assay: concentration in blood after dosing; conditions: dosed: styrene, 3000 ppm, dermal, duration: 4 hr, male, F344
rat [22] = assay: concentration in blood after dosing; conditions: dosed: styrene, 3000 ppm, dermal, duration: 4 hr, male, F344; remark: listed apart in the source

C/C=C/c1ccc(O)c(OC)c1 [Isoeugenol]
Conditions	concentration in plasma [ng/mL]
Rat [1], 5 h	66.8
Rat [1], 10 min	353
Rat [2], 1 h	129
Rat [2], 5 h	69.7
Rat [3], 0.75 h	57
Rat [3], 8 h	19.5
Rat [4], 2 min	74.6
Rat [4], 6 h	84.5
Rat [5], 0.5 h	130
Rat [5], 2 h	35.7
Rat [7], 1.5 h	209
Rat [7], 5 min	526

Conditions	concentration in plasma [ng/mL]
Rat [6]	132
Rat [8]	194

c1ccc2c(c1)CCCC2 [Tetralin]
Conditions	concentration in plasma [µg/g]
Rat [9]	0.628
Rat [15]	0.52

Conditions	concentration in plasma [µg/g]
Rat [10], 0.75 h	0.105
Rat [10], 12 h	0.00167
Rat [11], 0.09 h	1.33
Rat [11], 4 h	0.0088
Rat [12], 1 h	1.98
Rat [12], 24 h	0.0136
Rat [13], 1 h	0.797
Rat [13], 24 h	0.00536
Rat [14], 0.5017 h	5.04
Rat [14], 8 h	0.0561
Rat [16], 0.5033 h	0.208
Rat [16], 8 h	0.00401
Rat [17], 0.75 h	0.134
Rat [17], 12 h	0.00182
Rat [18], 0.2533 h	0.406
Rat [18], 6 h	0.00586
Rat [19], 1 h	0.0468
Rat [19], 24 h	0.00083
Rat [20], 0.25 h	0.386
Rat [20], 6 h	0.0061

C=Cc1ccccc1 [styrene]
Conditions	concentration in blood [ng/mL]
human, 0.7751 h	429
human, 2.296 h	742
human, 4.093 h	759
human, 5.217 h	777
human, 6.069 h	904
human, 6.347 h	484
human, 7.03 h	241
human, 7.933 h	178
human, 10.01 h	92.2
human, 11.99 h	61.1
human, 14.2 h	52.4
human, 18.16 h	34.7
human, 23.1 h	26.7
human, 29.98 h	18.5
human, 46.98 h	10.1
rat [21], 0.5 h	1550
rat [21], 1 h	3450
rat [21], 2 h	4650
rat [21], 3 h	8180
rat [21], 4 h	8810
rat [22], 0.5 h	1870
rat [22], 1 h	2430
rat [22], 2 h	5540
rat [22], 3 h	6070
rat [22], 4 h	7900
